Assay results from ChEMBL document CHEMBL5344428, “Discovery, Crystallographic Studies, and Mechanistic Investigations of Novel Phenylalanine Derivatives Bearing a Quinazolin-4-one Scaffold as Potent HIV Capsid Modulators” (J Med Chem, 2023).

Experiments:
[1] = Selectivity ratio of EC50 for antiviral activity against HIV1 IIIB infected in human MT4 cells to EC50 for antiviral activity against HIV2 ROD infected in human MT4 cells; assay type: toxicity, cell-based
How it was run: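 Ratio is EC50 against HIV-1 IIIB divided by EC50 against HIV-2 ROD. Both EC50 values come from MTT-read protection of infected MT-4 cells.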

[2] = Selectivity index, ratio of CC50 for cytotoxicity against human MT4 cells to EC50 for antiviral activity against HIV2 ROD infected in human MT4 cells; assay type: toxicity, cell-based; conditions: read-out: Ratio CC50/EC50
How it was run: (§1)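 SI is CC50 divided by EC50. CC50 comes from MTT viability of uninfected MT-4 cells. EC50 comes from MTT-read protection of MT-4 cells infected with HIV-1 IIIB or HIV-2 ROD. Each value was run in at least triplicate.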

[3] = Selectivity index, ratio of CC50 for cytotoxicity against human MT4 cells to EC50 for antiviral activity against HIV1 IIIB infected in human MT4 cells; assay type: toxicity, cell-based; conditions: read-out: Ratio CC50/EC50; how it was run: as §1
[4] = Cytotoxicity against human MT4 cells assessed as reduction in cell viability incubated for 5 days by MTT assay; assay type: toxicity, cell-based; conditions: MT4 cells, time 5 day
How it was run: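 Uninfected MT-4 cells were exposed to compound, and viability was read by the MTT method. […] Each value was run in at least triplicate and averaged from at least three independent experiments.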

[5] = test system: Human immunodeficiency virus 1; assay: Antiviral activity against HIV1 IIIB infected in human MT4 cells assessed as reduction in virus induced cytopathic effect measured after 5 days by MTT assay; assay type: functional, organism-based; conditions: Human immunodeficiency virus 1, IIIB, MT4, 120 h
How it was run: (§2)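 MT-4 cells were infected with HIV-1 IIIB or HIV-2 ROD, and cell viability was read by MTT. […] Each value was run in at least triplicate and averaged from at least three independent experiments.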

[6] = test system: Human immunodeficiency virus 2; assay: Antiviral activity against HIV2 ROD infected in human MT4 cells assessed as reduction in virus induced cytopathic effect measured after 5 days by MTT assay; assay type: functional, organism-based; conditions: Human immunodeficiency virus 2, ROD, MT4, 120 h; how it was run: as §2

SMILES	Ratio EC50 [1]	selectivity ratio [2]	selectivity ratio [3]	CC50 at 120 h [4]	EC50 [5]	EC50 [6]
COc1ccc(N(C)C(=O)[C@H](Cc2ccccc2)NC(=O)Cn2ccc(N)cc2=O)cc1	1.47	13.2	8.98	261 µM	29.1 µM	19.7 µM
COc1ccc(-n2c([C@H](Cc3cc(F)cc(F)c3)NC(=O)CN3CCN(S(=O)(=O)c4ccc(N)cc4)CC3)nc3cc(S(C)(=O)=O)ccc3c2=O)cc1	4.53	> 1040	> 236	> 160 µM	0.68 µM	0.15 µM
COc1ccc(N(C)C(=O)[C@H](Cc2ccccc2)NC(=O)Cn2ccc(NC(=O)c3ccccc3)cc2=O)cc1	3.46	17.8	5.15	86.5 µM	16.8 µM	4.86 µM
COc1ccc(-n2c([C@H](Cc3ccccc3)NC(=O)CN3CCN(S(=O)(=O)c4ccc([N+](=O)[O-])cc4)CC3)nc3cc(F)ccc3c2=O)cc1	3.55	> 312	> 88	> 175 µM	1.99 µM	0.56 µM
COc1ccc(N(C)C(=O)[C@H](Cc2ccccc2)NC(=O)Cn2ccc(NC(=O)c3ccccc3F)cc2=O)cc1	2.26	10.3	4.55	81.4 µM	17.9 µM	7.92 µM
COc1ccc(-n2c(SCC(F)F)nnc2[C@H](Cc2ccccc2)NC(=O)Cc2c(C)[nH]c3ccccc23)cc1	0.35	3	10	24.4 µM	2.54 µM	7.33 µM
COc1ccc(N(C)C(=O)[C@H](Cc2cc(F)cc(F)c2)NC(=O)CN(Cc2ccc(F)cc2)C(=O)Cc2ccc(B(O)O)cc2)cc1	0.64	3	4	18.9 µM	4.33 µM	6.8 µM
COc1ccc(-n2c(SCc3ncccn3)nnc2[C@H](Cc2ccccc2)NC(=O)Cc2c(C)[nH]c3ccccc23)cc1	0.24	14	58	106 µM	1.81 µM	7.43 µM
COc1ccc(-n2c(SCc3ccccn3)nnc2[C@H](Cc2ccccc2)NC(=O)Cc2c(C)[nH]c3ccccc23)cc1	0.63	6	9	24.2 µM	2.61 µM	4.16 µM
COc1ccc(N(C)C(=O)[C@H](Cc2cc(F)cc(F)c2)NC(=O)CN(CC2CCCCC2)C(=O)Cn2nc(C(F)(F)F)cc2C)cc1	1.22	2	2	45.7 µM	30.3 µM	24.9 µM
COc1ccc(N(C)C(=O)[C@H](Cc2ccccc2)NC(=O)Cn2ccc(NC(=O)c3cccc(F)c3)cc2=O)cc1	2.87	9.36	3.26	61.6 µM	18.9 µM	6.59 µM
COc1ccc(N(C)C(=O)[C@H](Cc2cc(F)cc(F)c2)NC(=O)CN2CCN(C(=O)Cc3c(C)[nH]c4ccccc34)CC2=O)cc1	1.06	3.91	3.69	76.9 µM	20.8 µM	19.7 µM
COc1ccc(-n2c([C@H](Cc3ccccc3)NC(=O)CN3CCN(S(=O)(=O)c4ccc(N)cc4)CC3)nc3cc(S(C)(=O)=O)ccc3c2=O)cc1	10.97	> 481	> 43.7	> 168 µM	3.84 µM	0.35 µM
COc1ccc(N(C)C(=O)[C@H](Cc2cc(F)cc(F)c2)NC(=O)CN2CCN(C(=O)c3ccc(NC(=O)C(F)(F)F)cc3)CC2=O)cc1	0.83	9.09	10.9	150 µM	13.7 µM	16.6 µM
COc1ccc(N(C)C(=O)[C@H](Cc2cc(F)cc(F)c2)NC(=O)CN(Cc2ccc(F)cc2)C(=O)Cc2ccc(B3OC(C)(C)C(C)(C)O3)cc2)cc1	0.89	5	6	65.4 µM	11.7 µM	13.2 µM
COc1ccc(N(C)C(=O)[C@H](Cc2ccccc2)NC(=O)Cn2ccc(NC(=O)c3ccc(C#N)cc3)cc2=O)cc1	0.94	7.69	8.18	137 µM	16.8 µM	17.8 µM
COc1ccc(N(C)C(=O)[C@H](Cc2ccccc2)NC(=O)CN2CCN(C(=O)Cc3c[nH]c4ccc(OC)cc34)CC2=O)cc1	0.86	6.15	7.15	104 µM	14.6 µM	16.9 µM
COc1ccc(-n2c([C@H](Cc3ccccc3)NC(=O)CN3CCN(S(=O)(=O)c4ccc(N)cc4)CC3)nc3ccccc3c2=O)cc1	4.27	> 1250	> 291	> 187 µM	0.64 µM	0.15 µM
Nc1ccc(S(=O)(=O)N2CCN(CC(=O)N[C@@H](Cc3ccccc3)c3nc4ccccc4c(=O)n3-c3ccc(S(=O)(=O)N4CCOCC4)cc3)CC2)cc1	1.5	> 1560	> 1040	> 159 µM	0.15 µM	0.1 µM
C#CCSc1nnc([C@H](Cc2ccccc2)NC(=O)Cc2c(C)[nH]c3ccccc23)n1-c1ccc(OC)cc1	0.52	6	12	24.7 µM	2.05 µM	3.94 µM
COc1ccc(N(C)C(=O)[C@H](Cc2cc(F)cc(F)c2)NC(=O)CN(Cc2ccc(C#N)cc2)C(=O)Cc2ccc(B3OC(C)(C)C(C)(C)O3)cc2)cc1	1.09	3	3	52.4 µM	17.7 µM	16.2 µM
COc1ccc(N(C)C(=O)[C@H](Cc2cc(F)cc(F)c2)NC(=O)CN2CCN(C(=O)Cc3c[nH]c4ccc(F)cc34)CC2=O)cc1	1.16	3.23	2.78	16.4 µM	5.89 µM	5.07 µM
COc1ccc(N(C)C(=O)[C@H](Cc2cc(F)cc(F)c2)NC(=O)CN(Cc2ccc(F)cc2)C(=O)Cc2c[nH]c3ccc(Br)cc23)cc1	< 0.16	< 1	6	17.8 µM	2.93 µM	> 17.8 µM
COc1ccc(N(C)C(=O)[C@H](Cc2cc(F)cc(F)c2)NC(=O)CN(Cc2ccc(F)cc2)C(=O)Cn2nc(C(F)(F)F)c3ccccc32)cc1	0.2	8	42	108 µM	2.53 µM	12.9 µM
